Source: ChEMBL document CHEMBL1126195, “A new, general synthetic route to multidentate N,S ligands for use in technetium-99m radiopharmaceuticals. Preparation of diamido disulfur, diamino dithiol, and tripodal N3S3 prototypes. Comparative biodistributions of [99mTcvO-DADS]- analogues which contain 5,5,5- and 5,7,5-membered chelate ring …” (J Med Chem, 1992)

Assays:
Rattus norvegicus [1] = species: Rattus norvegicus; assay: Biodistribution was reported in rat kidney after 1 min.; type: ADME, organism-based; details: in vivo
Method in brief: (§1)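 Female Sprague-Dawley rats (~200 g average, n = 3 per time point) were anesthetized with Metofane. They received 0.2 mL of 99mTc complex (50 µCi) by jugular vein injection. Rats were killed by cervical dislocation at early times or CO2 at later times. Blood (1 mL), brain, heart, a liver sample and one kidney were weighed and gamma-counted (100-150 keV) against standards. Values are average % injected dose/organ.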

Rattus norvegicus [2] = species: Rattus norvegicus; assay: Biodistribution was reported in rat kidney after 30 min.; type: ADME, organism-based; details: in vivo, 0.5 h; method in brief: as §1
Rattus norvegicus [3] = species: Rattus norvegicus; assay: Biodistribution was reported in rat kidney after 5 min.; type: ADME, organism-based; details: in vivo; method in brief: as §1
Rattus norvegicus [4] = species: Rattus norvegicus; assay: Biodistribution was reported in rat kidney after 60 min.; type: ADME, organism-based; details: in vivo, 1 h; method in brief: as §1
Rattus norvegicus [5] = species: Rattus norvegicus; assay: Biodistribution was reported in rat liver after 15 min.; type: ADME, organism-based; details: in vivo, 0.25 h; method in brief: as §1
Rattus norvegicus [6] = species: Rattus norvegicus; assay: Biodistribution was reported in rat liver after 1 min.; type: ADME, organism-based; details: in vivo; method in brief: as §1
Rattus norvegicus [7] = species: Rattus norvegicus; assay: Biodistribution was reported in rat liver after 60 min.; type: ADME, organism-based; details: in vivo, 1 h; method in brief: as §1
Rattus norvegicus [8] = species: Rattus norvegicus; assay: Biodistribution was reported in rat brain after 1 min.; type: ADME, organism-based; details: in vivo; method in brief: as §1
Rattus norvegicus [9] = species: Rattus norvegicus; assay: Biodistribution was reported in rat brain after 30 min.; type: ADME, organism-based; details: in vivo, 0.5 h; method in brief: as §1
Rattus norvegicus [10] = species: Rattus norvegicus; assay: Biodistribution was reported in rat brain after 5 min.; type: ADME, organism-based; details: in vivo; method in brief: as §1
Rattus norvegicus [11] = species: Rattus norvegicus; assay: Biodistribution was reported in rat brain after 60 min.; type: ADME, organism-based; details: in vivo, 1 h; method in brief: as §1
Rattus norvegicus [12] = species: Rattus norvegicus; assay: Biodistribution was reported in rat heart after 15 min.; type: ADME, organism-based; details: in vivo, 0.25 h; method in brief: as §1
Rattus norvegicus [13] = species: Rattus norvegicus; assay: Biodistribution was reported in rat heart after 1 min.; type: ADME, organism-based; details: in vivo; method in brief: as §1
Rattus norvegicus [14] = species: Rattus norvegicus; assay: Biodistribution was reported in rat heart after 30 min.; type: ADME, organism-based; details: in vivo, 0.5 h; method in brief: as §1
Rattus norvegicus [15] = species: Rattus norvegicus; assay: Biodistribution was reported in rat heart after 5 min.; type: ADME, organism-based; details: in vivo; method in brief: as §1
Rattus norvegicus [16] = species: Rattus norvegicus; assay: Biodistribution was reported in rat heart after 60 min.; type: ADME, organism-based; details: in vivo, 1 h; method in brief: as §1
Rattus norvegicus [17] = species: Rattus norvegicus; assay: Biodistribution was reported in rat kidney after 15 min.; type: ADME, organism-based; details: in vivo, 0.25 h; method in brief: as §1
Rattus norvegicus [18] = species: Rattus norvegicus; assay: Biodistribution was reported in rat blood after 15 min.; type: ADME, organism-based; details: in vivo, 0.25 h; method in brief: as §1
Rattus norvegicus [19] = species: Rattus norvegicus; assay: Biodistribution was reported in rat blood after 1 min.; type: ADME, organism-based; details: in vivo; method in brief: as §1
Rattus norvegicus [20] = species: Rattus norvegicus; assay: Biodistribution was reported in rat blood after 5 min.; type: ADME, organism-based; details: in vivo; method in brief: as §1
Rattus norvegicus [21] = species: Rattus norvegicus; assay: Biodistribution was reported in rat blood after 60 min.; type: ADME, organism-based; details: in vivo, 1 h; method in brief: as §1
Rattus norvegicus [22] = species: Rattus norvegicus; assay: Biodistribution was reported in rat brain after 15 min.; type: ADME, organism-based; details: in vivo, 0.25 h; method in brief: as §1
Rattus norvegicus [23] = species: Rattus norvegicus; assay: Biodistribution was reported in rat blood after 30 min.; type: ADME, organism-based; details: in vivo, 0.5 h; method in brief: as §1
Rattus norvegicus [24] = species: Rattus norvegicus; assay: Biodistribution was reported in rat liver after 30 min.; type: ADME, organism-based; details: in vivo, 0.5 h; method in brief: as §1
Rattus norvegicus [25] = species: Rattus norvegicus; assay: Biodistribution was reported in rat liver after 5 min.; details: in vivo

| Compound | Dose/organ (Rattus norvegicus [1]) | Dose/organ (Rattus norvegicus [2]) | Dose/organ (Rattus norvegicus [3]) | Dose/organ (Rattus norvegicus [4]) | Dose/organ (Rattus norvegicus [5]) | Dose/organ (Rattus norvegicus [6]) | Dose/organ (Rattus norvegicus [7]) | Dose/organ (Rattus norvegicus [8]) | Dose/organ (Rattus norvegicus [9]) | Dose/organ (Rattus norvegicus [10]) | Dose/organ (Rattus norvegicus [11]) | Dose/organ (Rattus norvegicus [12]) | Dose/organ (Rattus norvegicus [13]) | Dose/organ (Rattus norvegicus [14]) | Dose/organ (Rattus norvegicus [15]) | Dose/organ (Rattus norvegicus [16]) | Dose/organ (Rattus norvegicus [17]) | Dose/organ (Rattus norvegicus [18]) | Dose/organ (Rattus norvegicus [19]) | Dose/organ (Rattus norvegicus [20]) | further results |
| --- | --- | --- | --- | --- | --- | --- | --- | --- | --- | --- | --- | --- | --- | --- | --- | --- | --- | --- | --- | --- | --- |
| O=C(CSC(=O)c1ccccc1)NCC(c1ccccc1)C(CNC(=O)CSC(=O)c1ccccc1)c1ccccc1 (stereo not given) | 2.2% | 1% | 1.6% | 0.92% | 71.36% | 66.32% | 47.68% | 0.05% | 0.01% | 0.01% | 0% | 0.1% | 0.17% | 0.04% | 0.1% | 0.03% | 1.2% | 3.64% | 24.64% | 5.18% | Dose/organ (Rattus norvegicus [21]): 2.1%; Dose/organ (Rattus norvegicus [22]): 0.01%; Dose/organ (Rattus norvegicus [23]): 2.52%; Dose/organ (Rattus norvegicus [24]): 61.12%; Dose/organ (Rattus norvegicus [25]): 61.6% |
| O=C(CSC(=O)c1ccccc1)NCCCCNC(=O)CSC(=O)c1ccccc1 | 16.5% | 1.92% | 5.4% | 1.14% | 3.84% | 17.44% | 0.56% | 0.06% | 0% | 0.03% | 0% | 0.08% | 0.38% | 0.02% | 0.18% | 0.01% | 5.04% | 4.62% | 31.08% | 9.52% | Dose/organ (Rattus norvegicus [21]): 0.56%; Dose/organ (Rattus norvegicus [22]): 0.01%; Dose/organ (Rattus norvegicus [23]): 0.98%; Dose/organ (Rattus norvegicus [24]): 0.88%; Dose/organ (Rattus norvegicus [25]): 6.96% |
